This is a sample that favours compounds with a hit; in the whole collection about 5.8% have one here.
GASC1_inh: inhibitors of GASC-1 (KDM4C) histone demethylase, primary screen, biochemical, single concentration HTS. GST-KDM4C 2-372, H3K9me3 peptide, LANCE TR-FRET. inhibition, % at 12.5 µM. 0.15% of 96,000 active. AID 720574, 2013;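 active means mean replicate inhibition above about 25%, with at least 55% of replicates also reaching it, limit read from the data, passing the limit was not always enough; inconclusive means only one of those two conditions met; inactive means neither condition met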
Target sequence (Q9H3R0 2-372 limits assumed): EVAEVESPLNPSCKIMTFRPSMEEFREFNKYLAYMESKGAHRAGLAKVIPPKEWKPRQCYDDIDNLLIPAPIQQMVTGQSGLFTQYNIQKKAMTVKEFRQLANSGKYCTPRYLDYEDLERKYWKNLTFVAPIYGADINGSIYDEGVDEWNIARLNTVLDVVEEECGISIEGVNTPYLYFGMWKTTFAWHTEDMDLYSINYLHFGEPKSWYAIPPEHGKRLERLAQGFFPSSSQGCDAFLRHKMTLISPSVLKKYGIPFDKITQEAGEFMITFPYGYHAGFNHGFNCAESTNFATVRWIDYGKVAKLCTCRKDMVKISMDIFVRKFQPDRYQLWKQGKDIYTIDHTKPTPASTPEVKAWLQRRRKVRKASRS
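System: N-terminal GST-fused human GASC-1 (KDM4C) fragment, residues 2-372 / Amount: 10 nM GST-KDM4C in enzyme reaction / Also added: H3K9me3 peptide with Fe(II)/2OG / Times: 30 min demethylation and 1 h detection at room temperature / Signal: LANCE TR-FRET / Read-out basis: Fall in 671/618 emission ratio as inhibition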
IDH1_R132H_inh: inhibitors of IDH1 R132H reductase, primary screen, biochemical, plate reader, single point. inhibition, % at 10 µM. Isocitrate dehydrogenase [NADP] cytoplasmic (Homo sapiens), O75874. diaphorase/resazurin fluorescence, 60 min. AID 624101, 2012. 0.18% of 70,000 active; in the data active means inhibition above about 34%; inconclusive means no clear call, values can overlap the other calls; inactive means below about 11%;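 further: 0% = DMSO and 100% = no enzyme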
T_cruzi_growth-1: T. cruzi intracellular proliferation inhibitors, primary screen, cell-based, beta-gal Tulahuen parasites, NIH3T3 host, luminescence; T. cruzi beta-gal in NIH3T3, GalScreen luminescence, 90 h; 5.9% of 77,000 active; AID 624255, 2012; inhibition, % at 8.34 µM;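 active means mean inhibition above about 93%, with at least 55% of replicates each passing it, limit read from the data, passing the limit was not always enough; inconclusive means only one of those two conditions holds; inactive means neither condition holds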
Pf_Dd2_growth: P. falciparum Dd2 growth inhibitors, primary screen, SYBR Green fluorescence, single dose replicates; 2.3% of 94,000 active; 72 h; stronger effect = lower value; activity change, % at 10 µM; AID 1159554, 2015; in the data active means activity change below about -80%; inconclusive means no clear call, values can overlap the other calls
T_cruzi_growth-2: T. cruzi intracellular proliferation inhibitors, confirmation, cell-based, NIH3T3 host, beta-gal parasite, luminescence, cherry-pick; T. cruzi beta-gal in NIH3T3, GalScreen luminescence, 90 h; AID 651739, 2012; 72% of 5,600 active; inhibition, % at 8.35 µM; shares compounds with T_cruzi_growth-1;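 active means mean replicate inhibition above about 95% and at least 55% of replicates individually reaching it, limit read from the data; inconclusive means only one of the two criteria is met; inactive means neither criterion is met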
T_cruzi_growth-3: inhibitors of intracellular T. cruzi replication, confirmation, NIH3T3 host cells, beta-gal parasites, cherry-pick, set 2; T. cruzi beta-gal in NIH3T3, GalScreen luminescence, 90 h; AID 651740, 2012; inhibition, % at 2.09 µM; 21% of 5,600 active; shares compounds with T_cruzi_growth-1;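 active means mean inhibition above about 95%, with at least 55% of replicates also reaching it, limit read from the data; inconclusive means meets just one of the two conditions; inactive means meets neither condition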;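 further: plate controls were neutral control median for no effect and positive control median for full effect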
3T3_cytotox: cytotoxicity in mouse NIH/3T3 fibroblasts, confirmation, cytotoxicity control for T. cruzi proliferation inhibitor project, cell-based, cherry-pick, single point; shares compounds with T_cruzi_growth-1; NIH/3T3 viability, CellTiter-Glo ATP luminescence, 90 h; cytotoxicity (signal decrease), % at 8.35 µM; 14% of 5,600 active; AID 651742, 2012;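 active means mean signal decrease across replicates above about 35% based on untreated-well scatter, with enough replicates individually passing, limit read from the data; inconclusive means no rule stated though some were filed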;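 further: 0% = median of neutral control wells and 100% = median of positive control wells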
3T3_cytotox_2: NIH/3T3 fibroblast cytotoxicity, confirmation, cytotoxicity control, cell-based, cherry-pick, single point, set 2; 56% of 5,600 active; NIH/3T3 viability, CellTiter-Glo ATP luminescence, 90 h; inhibition, % at 24.9 µM; AID 651744, 2012; shares compounds with T_cruzi_growth-1;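 active means mean loss of cell viability signal at or above a set limit, and enough replicates individually reaching it; inconclusive means meets only the mean limit or only the replicate share; inactive means meets neither condition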;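 further: 0% = median of neutral control wells and 100% = median of positive control wells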
* = called active by the depositor; u = inconclusive; x = no result shown; + = active, no number.

SMILES GASC1_inh IDH1_R132H_inh T_cruzi_growth-1 Pf_Dd2_growth T_cruzi_growth-2 T_cruzi_growth-3 3T3_cytotox 3T3_cytotox_2
CC(C)C#Cc1ccc([C@H]2[C@H](C#N)N(C(=O)C3CCC3)[C@H]2CO)cc1 -3.4 x 96.5* -19.6 107.9* 30.7 0.2 5.9
CC(C)NC(=O)N1[C@H](C#N)[C@@H](c2ccc(C#CC3CCCC3)cc2)[C@H]1CO -1.2 -0.6 102.0* -9.0 101.6* 97.1* 6.0 36.7*
COc1cccc(NC(=O)Nc2ccc3c(c2)C(=O)N(C)C[C@@H](OC)[C@@H](C)CN(CC2CC2)[C@@H](C)CO3)c1 3.0 -0.3 13.0 -42.8 x x x x
OC[C@@H]1[C@H](c2ccc(-c3ccccc3)cc2)[C@H]2CN(Cc3cncnc3)CCCCN12 0.8 x 100.8* 5.5 u 79.9 13.0 52.5*
CCCN(C)C[C@@H]1OCCCC[C@@H](C)Oc2ccc(NS(C)(=O)=O)cc2C(=O)N([C@@H](C)CO)C[C@@H]1C 0.8 0.3 49.0 -16.3 x x x x
O=C(Nc1ccc(C(F)(F)F)cc1)Nc1ccc2c(c1)[C@H]1C[C@H](CC(=O)N3CCc4ccccc4C3)O[C@@H](CO)[C@H]1O2 1.6 1.0 140.5* -53.3 95.7* 87.0 4.4 102.6*
N#C[C@@H]1N[C@H](CO)[C@H]1c1ccc(C2=CCCC2)cc1 0.1 x 101.2* 23.1 88.9 -0.9 -25.7 -1.5
C[C@@H]1CN([C@H](C)CO)C(=O)c2cc(NC(=O)c3ccccc3)ccc2O[C@@H](C)CCCCO[C@@H]1CN(C)S(=O)(=O)c1ccccc1 -1.1 x 23.9 -72.2 x x x x
CO[C@@H]1CN(C)C(=O)c2cc(NC(=O)Nc3cccc(Cl)c3)ccc2OC[C@@H](C)NC[C@H]1C -0.7 0.3 -13.3 -23.3 x x x x
CCCNC(=O)N1[C@H](CO)[C@@H](c2ccccc2)[C@@H]1CNC(=O)c1cccc(F)c1 -2.6 x -4.1 -2.6 x x x x
C[C@@H]1CN([C@@H](C)CO)C(=O)c2cc(NC(=O)c3ccccc3)ccc2O[C@@H](C)CCCCO[C@H]1CN(C)C(=O)CCCN(C)C -2.0 -0.6 47.0 1.7 x x x x
C/C=C/c1ccc([C@@H]2[C@@H](C#N)N(S(=O)(=O)c3cccc(F)c3)[C@@H]2CO)cc1 -0.6 x 107.1* -34.7 81.6 45.8 11.1 25.2*
COCCNC(=O)C[C@@H]1C[C@H]2c3cc(NC(=O)Nc4ccc(C(F)(F)F)cc4)ccc3O[C@H]2[C@H](CO)O1 0.2 -0.1 123.2* -67.7 42.3 -2.2 -14.0 -2.2
C[C@@H]1CN([C@@H](C)CO)C(=O)Cc2cc(NC(=O)Cc3ccccc3)ccc2O[C@@H]1CN(C)Cc1ccc(Cl)c(Cl)c1 -1.9 -4.3 88.3 -35.3 x x x x
Cc1c(C(=O)Nc2ccccc2)sc2ncn(CC(=O)Nc3ccccc3C(F)(F)F)c(=O)c12 x 0.2 x x x x x x
O=C(c1cccc(F)c1)N1CCCCN2[C@@H](CO)[C@H](c3ccc(C#CC4(O)CCCC4)cc3)[C@@H]2C1 0.4 x u 10.5 91.9 83.5 6.4 u
COc1cccc(-c2ccc([C@H]3[C@@H](CO)N4CCCCN(C(=O)c5ccc6c(c5)OCO6)C[C@@H]34)cc2)c1 -0.7 x 94.6 24.6 x x x x

From PubChem
